Here are results for one molecule from ChEMBL document CHEMBL1811781, “Arthrinins A-D: novel diterpenoids and further constituents from the sponge derived fungus Arthrinium sp” (Bioorg Med Chem, 2011).

One assay deals with Focal adhesion kinase 1 (Homo sapiens, UniProt Q05397). The experiment in a line: Inhibition of recombinant FAK assessed as 33Pi incorporation after 60 mins by scintillation counting. The gist of the method: (§1)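 Tyrosine kinases assayed on poly(Glu,Tyr) in 70 mM HEPES-NaOH pH 7.5, 3 mM MgCl2, 3 mM MnCl2, orthovanadate, 1.2 mM DTT, PEG, 1 µM [γ-33P]-ATP; 30 °C for 60 min, then 2% H3PO4 stop, saline wash, 33Pi scintillation. IC50 derived from residual activity at 10 concentrations in singlicate.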
Focal adhesion kinase 1, sequence (Q05397 whole entry): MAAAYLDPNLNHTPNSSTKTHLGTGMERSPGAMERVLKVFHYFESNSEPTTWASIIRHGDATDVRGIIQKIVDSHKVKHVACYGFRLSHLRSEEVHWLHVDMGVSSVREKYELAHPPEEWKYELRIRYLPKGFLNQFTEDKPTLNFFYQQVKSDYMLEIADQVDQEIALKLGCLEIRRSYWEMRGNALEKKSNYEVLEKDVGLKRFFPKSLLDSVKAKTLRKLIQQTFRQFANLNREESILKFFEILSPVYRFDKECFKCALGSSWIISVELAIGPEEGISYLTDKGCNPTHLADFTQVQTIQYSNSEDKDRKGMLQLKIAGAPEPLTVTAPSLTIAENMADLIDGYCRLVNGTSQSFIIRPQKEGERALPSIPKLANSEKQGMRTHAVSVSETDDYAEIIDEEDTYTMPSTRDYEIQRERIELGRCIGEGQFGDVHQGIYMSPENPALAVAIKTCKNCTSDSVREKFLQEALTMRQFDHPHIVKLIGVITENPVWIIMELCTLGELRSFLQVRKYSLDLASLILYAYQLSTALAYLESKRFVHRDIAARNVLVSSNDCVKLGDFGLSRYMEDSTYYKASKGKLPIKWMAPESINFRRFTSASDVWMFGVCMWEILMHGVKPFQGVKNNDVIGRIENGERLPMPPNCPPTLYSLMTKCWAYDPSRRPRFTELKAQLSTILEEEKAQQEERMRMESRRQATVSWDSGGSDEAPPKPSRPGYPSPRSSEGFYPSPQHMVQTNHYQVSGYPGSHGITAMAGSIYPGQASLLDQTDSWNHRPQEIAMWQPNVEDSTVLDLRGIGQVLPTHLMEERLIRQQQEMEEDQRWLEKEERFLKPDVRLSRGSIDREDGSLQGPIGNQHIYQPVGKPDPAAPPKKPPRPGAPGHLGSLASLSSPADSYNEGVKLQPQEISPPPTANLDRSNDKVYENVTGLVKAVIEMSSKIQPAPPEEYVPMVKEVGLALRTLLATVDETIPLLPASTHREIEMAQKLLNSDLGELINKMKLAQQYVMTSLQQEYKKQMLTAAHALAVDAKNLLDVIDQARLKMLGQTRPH

Assay [1] concerns the target Dual specificity mitogen-activated protein kinase kinase 1 (Homo sapiens, UniProt Q02750). Briefly: Inhibition of wild type MEK1 assessed as 33Pi incorporation after 60 mins by scintillation counting. Summed up: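 ERK2-KR is the substrate for wild-type MEK1 in 70 mM HEPES-NaOH pH 7.5 containing 3 mM MgCl2, 3 mM MnCl2, orthovanadate, 1.2 mM DTT, PEG and 1 µM [γ-33P]-ATP. Reaction runs 60 min at 30 °C and is stopped with 2% H3PO4; incorporated 33Pi is counted after washing. IC50 comes from 10 concentrations tested once each.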

Another assay has as its target Aurora kinase B (Homo sapiens, UniProt Q96GD4). The experiment in a line: Inhibition of recombinant Aurora-b assessed as 33Pi incorporation after 60 mins by scintillation counting. Summed up: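 Substrate tetra(LRRWSLG) with recombinant Aurora-B. Buffer is 70 mM HEPES-NaOH pH 7.5, 3 mM MgCl2, 3 mM MnCl2, orthovanadate, 1.2 mM DTT, PEG, with 1 µM [γ-33P]-ATP. After 60 min at 30 °C, 2% H3PO4 stop, NaCl washes, 33Pi counted. IC50 fitted from 10 singlicate concentrations.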

Assay [2] addresses Serine/threonine-protein kinase pim-1 (Homo sapiens, UniProt P11309). The experiment in a line: Inhibition of recombinant PIM1 assessed as 33Pi incorporation after 60 mins by scintillation counting. Summed up:
(§2)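 Recombinant kinase with GSK3(14-27) substrate in 70 mM HEPES-NaOH pH 7.5, 3 mM MgCl2, 3 mM MnCl2, Na-orthovanadate, 1.2 mM DTT, PEG, 1 µM [γ-33P]-ATP. Incubated 30 °C, 60 min, stopped with 2% H3PO4, washed with 0.9% NaCl, 33Pi counted. IC50 from residual activity over 10 concentrations in singlicate.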

Another assay relates to K562. The experiment in a line: Antiproliferative activity against human K562 cells up to 365 uM after 24 hrs by MTT assay. Type of assay: functional, cell-based.
The target in assay [3] is Insulin-like growth factor 1 receptor (Homo sapiens, UniProt P08069). Briefly: Inhibition of recombinant IGF1-R assessed as 33Pi incorporation after 60 mins by scintillation counting. The gist of the method: as §1
Assay [4] concerns the target Serine/threonine-protein kinase Nek2 (Homo sapiens, UniProt P51955). The experiment in a line: Inhibition of recombinant NEK2 assessed as 33Pi incorporation after 60 mins by scintillation counting. The gist of the method:
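NEK2 reaction on RB-CTF substrate. Contains 70 mM HEPES-NaOH pH 7.5, 3 mM MgCl2/MnCl2, orthovanadate, 1.2 mM DTT, PEG and 1 µM [γ-33P]-ATP. Incubation is 30 °C, 60 min, followed by 2% H3PO4 stop, 0.9% NaCl washes and 33Pi scintillation counting. IC50 from 10 concentrations in singlicate.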

The target of assay [5] is Hepatocyte growth factor receptor (Homo sapiens, UniProt P08581). Briefly: Inhibition of wild type MET assessed as 33Pi incorporation after 60 mins by scintillation counting. The gist of the method:
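Wild-type MET phosphorylates poly(Ala,Glu,Lys,Tyr) in HEPES-NaOH pH 7.5 (70 mM) with 3 mM MgCl2, 3 mM MnCl2, orthovanadate, 1.2 mM DTT, PEG, 1 µM [γ-33P]-ATP, at 30 °C for 60 min. Stop with 2% H3PO4, wash, scintillation count. IC50 from residual activity at 10 singlicate concentrations.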

In assay [6] the target is Proto-oncogene tyrosine-protein kinase Src (Homo sapiens, UniProt P12931). Briefly: Inhibition of recombinant SRC assessed as 33Pi incorporation after 60 mins by scintillation counting. Summed up: as §1
For assay [7], the target named is Vascular endothelial growth factor receptor 2 (Homo sapiens, UniProt P35968). The experiment in a line: Inhibition of recombinant VEGF-R2 assessed as 33Pi incorporation after 60 mins by scintillation counting. The gist of the method: as §1
For assay [8], the target named is Serine/threonine-protein kinase Nek6 (Homo sapiens, UniProt Q9HC98). Briefly: Inhibition of recombinant NEK6 assessed as 33Pi incorporation after 60 mins by scintillation counting. The gist of the method:
as §2

The target in assay [9] is Serine/threonine-protein kinase N1 (Homo sapiens, UniProt Q16512). Briefly: Inhibition of recombinant PRK1 assessed as 33Pi incorporation after 60 mins by scintillation counting. The gist of the method: (§3)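 Kinase reaction uses RBER-CHKtide as substrate in HEPES-NaOH pH 7.5 (70 mM) with 3 mM each MgCl2 and MnCl2, orthovanadate, 1.2 mM DTT, PEG and 1 µM [γ-33P]-ATP. Run at 30 °C for 60 min, quenched in 2% H3PO4, saline-washed, scintillation-counted. Residual activity at 10 concentrations (singlicate) gives IC50.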

For assay [10], the target named is ALK tyrosine kinase receptor (Homo sapiens, UniProt Q9UM73). Briefly: Inhibition of recombinant ALK assessed as 33Pi incorporation after 60 mins by scintillation counting. Summed up:
as §1

Assay [11] relates to A2780. Briefly: Antiproliferative activity against human cisplatin resistant A2780 cells after 24 hrs by MTT assay. Format: functional, cell-based. Conditions: Homo sapiens, A2780, 24 h; read-out: IC50; call rule not given here. Summed up: (§4)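 Microplate MTT proliferation read-out, scored against untreated controls; each experiment run in triplicate.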
In another assay the test system is HUVEC. The experiment in a line: Inhibition of VEGF-A induced HUVEC cell sprouting after 24 hrs by angiogenesis assay. Format: functional, cell-based. The following applies: Homo sapiens. The gist of the method: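 HUVEC spheroids (500 cells, formed overnight in hanging drops) embedded in collagen gel. Compound plus VEGF-A (25 ng/mL final) added after 30 min; 37 °C for 24 h, then paraformaldehyde fixation. Mean cumulative sprout length of 10 random spheroids per point; seven concentrations, 10 µM to 10 nM, in singlicate for IC50.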

In assay [12] the test system is A2780. The experiment in a line: Antiproliferative activity against human A2780 cells after 24 hrs by MTT assay. The following applies: Homo sapiens, A2780, 24 h; read-out: IC50. Type of assay: functional, cell-based. Summed up:
as §4

The next assay concerns L5178Y. The experiment in a line: Antiproliferative activity against mouse L5178Y cells after 24 hrs by MTT assay. Format: functional, cell-based. The following applies: Mus musculus, L5178Y, 24 h; read-out: IC50. The gist of the method:
as §4

The target in assay [13] is RAC-alpha serine/threonine-protein kinase (Homo sapiens, UniProt P31749). Briefly: Inhibition of recombinant AKT1 assessed as 33Pi incorporation after 60 mins by scintillation counting. The gist of the method:
as §2

The target in assay [14] is Tyrosine-protein kinase receptor UFO (Homo sapiens, UniProt P30530). The experiment in a line: Inhibition of recombinant AXL assessed as 33Pi incorporation after 60 mins by scintillation counting. The gist of the method: as §1
Assay [15] deals with Serine/threonine-protein kinase PLK1 (Homo sapiens, UniProt P53350). The experiment in a line: Inhibition of recombinant PLK1 assessed as 33Pi incorporation after 60 mins by scintillation counting. The gist of the method: as §3
Serine/threonine-protein kinase PLK1, sequence (P53350 whole entry): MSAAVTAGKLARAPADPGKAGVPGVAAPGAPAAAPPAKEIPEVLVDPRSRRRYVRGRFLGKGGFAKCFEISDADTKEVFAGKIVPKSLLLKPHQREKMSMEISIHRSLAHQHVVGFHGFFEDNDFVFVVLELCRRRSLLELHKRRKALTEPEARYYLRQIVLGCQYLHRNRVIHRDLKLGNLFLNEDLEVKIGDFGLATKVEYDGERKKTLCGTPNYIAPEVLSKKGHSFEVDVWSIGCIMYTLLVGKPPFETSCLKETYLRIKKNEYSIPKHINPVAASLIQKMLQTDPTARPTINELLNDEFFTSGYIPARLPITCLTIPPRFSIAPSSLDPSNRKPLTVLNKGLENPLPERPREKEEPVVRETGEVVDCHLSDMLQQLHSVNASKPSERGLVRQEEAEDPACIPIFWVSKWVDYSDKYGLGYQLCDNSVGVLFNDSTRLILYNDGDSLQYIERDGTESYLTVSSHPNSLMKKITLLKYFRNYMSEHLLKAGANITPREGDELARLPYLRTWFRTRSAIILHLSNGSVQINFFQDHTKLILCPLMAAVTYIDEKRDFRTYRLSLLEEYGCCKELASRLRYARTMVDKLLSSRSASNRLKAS
Assay [16] concerns the target NUAK family SNF1-like kinase 1 (Homo sapiens, UniProt O60285). The experiment in a line: Inhibition of recombinant ARK5 assessed as 33Pi incorporation after 60 mins by scintillation counting. Summed up:
as §3

RAC-alpha serine/threonine-protein kinase, sequence (P31749 whole entry): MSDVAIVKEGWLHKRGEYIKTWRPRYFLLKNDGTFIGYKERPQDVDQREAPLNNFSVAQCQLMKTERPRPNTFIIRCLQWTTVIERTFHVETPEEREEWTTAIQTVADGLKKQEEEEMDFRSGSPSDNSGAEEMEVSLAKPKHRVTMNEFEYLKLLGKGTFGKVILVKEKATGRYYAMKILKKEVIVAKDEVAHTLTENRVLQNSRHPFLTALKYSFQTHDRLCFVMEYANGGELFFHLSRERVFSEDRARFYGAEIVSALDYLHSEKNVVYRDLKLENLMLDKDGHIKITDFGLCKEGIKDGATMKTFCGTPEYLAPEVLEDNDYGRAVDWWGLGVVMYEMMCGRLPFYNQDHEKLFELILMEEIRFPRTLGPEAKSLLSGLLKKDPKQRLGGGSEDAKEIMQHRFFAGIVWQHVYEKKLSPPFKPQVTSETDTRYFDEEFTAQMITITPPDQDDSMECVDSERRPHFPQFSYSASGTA
Serine/threonine-protein kinase Nek6, sequence (Q9HC98 whole entry): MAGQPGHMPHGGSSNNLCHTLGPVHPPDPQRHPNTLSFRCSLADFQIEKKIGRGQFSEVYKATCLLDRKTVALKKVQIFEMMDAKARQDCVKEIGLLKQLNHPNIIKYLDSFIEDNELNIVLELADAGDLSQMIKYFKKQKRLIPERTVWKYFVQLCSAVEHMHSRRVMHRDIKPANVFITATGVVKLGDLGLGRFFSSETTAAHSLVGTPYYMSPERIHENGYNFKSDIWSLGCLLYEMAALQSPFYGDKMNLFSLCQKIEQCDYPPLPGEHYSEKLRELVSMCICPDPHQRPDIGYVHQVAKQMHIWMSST
Hepatocyte growth factor receptor, sequence (P08581 whole entry): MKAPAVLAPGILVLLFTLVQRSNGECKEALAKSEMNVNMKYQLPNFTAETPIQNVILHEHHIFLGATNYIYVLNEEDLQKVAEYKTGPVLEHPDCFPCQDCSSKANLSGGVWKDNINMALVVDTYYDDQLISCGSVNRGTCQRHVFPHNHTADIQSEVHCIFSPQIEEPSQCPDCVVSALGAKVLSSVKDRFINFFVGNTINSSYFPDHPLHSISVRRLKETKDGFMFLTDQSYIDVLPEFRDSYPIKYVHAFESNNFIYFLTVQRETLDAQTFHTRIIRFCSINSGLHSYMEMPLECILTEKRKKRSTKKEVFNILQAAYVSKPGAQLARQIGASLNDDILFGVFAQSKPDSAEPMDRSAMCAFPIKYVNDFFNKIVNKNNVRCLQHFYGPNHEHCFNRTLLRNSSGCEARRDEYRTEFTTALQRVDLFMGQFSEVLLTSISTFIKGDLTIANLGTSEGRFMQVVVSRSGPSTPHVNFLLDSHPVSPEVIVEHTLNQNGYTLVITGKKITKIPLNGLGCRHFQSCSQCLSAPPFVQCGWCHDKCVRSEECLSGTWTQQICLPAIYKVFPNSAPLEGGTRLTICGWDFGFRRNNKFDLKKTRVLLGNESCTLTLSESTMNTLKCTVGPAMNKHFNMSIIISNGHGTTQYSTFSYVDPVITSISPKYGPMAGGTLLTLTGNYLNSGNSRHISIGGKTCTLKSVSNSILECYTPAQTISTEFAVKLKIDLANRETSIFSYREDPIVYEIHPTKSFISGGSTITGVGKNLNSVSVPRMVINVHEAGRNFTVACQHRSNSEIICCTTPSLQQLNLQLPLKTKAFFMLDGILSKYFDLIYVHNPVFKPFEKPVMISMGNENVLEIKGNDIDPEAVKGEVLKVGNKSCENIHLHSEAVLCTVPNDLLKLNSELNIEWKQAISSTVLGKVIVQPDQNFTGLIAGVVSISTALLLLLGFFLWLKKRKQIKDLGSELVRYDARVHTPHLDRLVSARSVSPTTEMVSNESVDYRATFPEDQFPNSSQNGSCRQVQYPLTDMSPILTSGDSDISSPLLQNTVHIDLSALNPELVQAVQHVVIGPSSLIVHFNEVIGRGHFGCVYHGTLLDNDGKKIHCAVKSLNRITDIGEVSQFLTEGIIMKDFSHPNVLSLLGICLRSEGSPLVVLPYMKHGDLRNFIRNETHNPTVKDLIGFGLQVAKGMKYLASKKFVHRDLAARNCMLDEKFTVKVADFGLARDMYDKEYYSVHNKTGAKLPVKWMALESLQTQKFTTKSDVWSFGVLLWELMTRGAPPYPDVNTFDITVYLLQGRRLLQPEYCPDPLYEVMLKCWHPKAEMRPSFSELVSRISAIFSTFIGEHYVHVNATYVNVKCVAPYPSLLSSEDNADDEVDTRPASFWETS
Aurora kinase B, sequence (Q96GD4 whole entry): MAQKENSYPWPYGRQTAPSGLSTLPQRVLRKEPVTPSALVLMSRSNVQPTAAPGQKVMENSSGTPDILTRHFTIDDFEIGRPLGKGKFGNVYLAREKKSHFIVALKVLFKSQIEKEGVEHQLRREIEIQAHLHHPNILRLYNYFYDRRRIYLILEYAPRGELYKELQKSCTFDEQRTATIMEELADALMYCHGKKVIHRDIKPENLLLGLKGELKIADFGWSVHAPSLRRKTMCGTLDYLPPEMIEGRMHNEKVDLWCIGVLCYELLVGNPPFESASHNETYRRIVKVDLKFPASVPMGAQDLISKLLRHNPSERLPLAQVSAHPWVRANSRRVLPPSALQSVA
Serine/threonine-protein kinase Nek2, sequence (P51955 whole entry): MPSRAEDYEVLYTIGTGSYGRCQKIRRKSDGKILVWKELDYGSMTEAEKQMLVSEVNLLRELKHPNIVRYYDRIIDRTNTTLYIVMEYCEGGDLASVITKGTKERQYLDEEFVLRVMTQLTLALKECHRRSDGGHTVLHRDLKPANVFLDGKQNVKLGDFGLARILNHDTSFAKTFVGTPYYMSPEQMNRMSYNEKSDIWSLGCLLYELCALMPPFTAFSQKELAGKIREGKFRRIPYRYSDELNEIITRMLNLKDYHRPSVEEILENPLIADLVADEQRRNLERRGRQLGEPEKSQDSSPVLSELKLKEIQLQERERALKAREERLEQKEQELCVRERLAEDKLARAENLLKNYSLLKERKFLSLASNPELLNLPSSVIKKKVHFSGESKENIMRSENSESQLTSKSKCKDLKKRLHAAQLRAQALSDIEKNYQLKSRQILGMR
Dual specificity mitogen-activated protein kinase kinase 1, sequence (Q02750 whole entry): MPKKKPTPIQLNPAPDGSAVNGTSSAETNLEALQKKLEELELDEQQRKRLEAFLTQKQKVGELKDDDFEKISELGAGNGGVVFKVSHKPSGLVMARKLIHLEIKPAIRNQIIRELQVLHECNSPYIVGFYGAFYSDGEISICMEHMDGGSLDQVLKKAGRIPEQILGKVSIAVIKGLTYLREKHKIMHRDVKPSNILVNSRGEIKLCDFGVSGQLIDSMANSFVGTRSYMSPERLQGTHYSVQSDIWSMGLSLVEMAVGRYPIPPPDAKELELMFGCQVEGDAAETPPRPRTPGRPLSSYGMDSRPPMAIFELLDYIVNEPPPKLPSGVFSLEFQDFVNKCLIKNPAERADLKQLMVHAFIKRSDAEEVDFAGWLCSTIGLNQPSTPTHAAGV

Regarding `Cc1c(O)c(O)cc2oc3cc(O)cc(O)c3c(=O)c12` [ANOMALIN A], the half-inhibitory concentration (IC50) on Focal adhesion kinase 1 was 15.2 µM; in assay [1], over 100 µM; at Aurora kinase B it was 0.5 µM; in [2] it was 0.3 µM; in the assay with K562, “Not Active”; in [3], 8.6 µM. Besides, the IC50 in assay [4] came to 83.9 µM; in assay [5], 4.4 µM; in assay [6], 12.9 µM; in assay [7], 0.8 µM; in assay [8], 67.8 µM; in assay [9] it was 45.3 µM. For the same molecule, the concentration for half-maximal inhibition (IC50) in assay [10] is 1.1 µM; in the assay on A2780 [11], 26 µM; in the assay on HUVEC, 1.8 µM; with A2780 [12] it was 4.34 µM; in the assay on L5178Y, 0.4 µM; in [13], over 100 µM. Besides, the IC50 came out at 6.6 µM in assay [14], 8.8 µM in [15] and 15.6 µM in assay [16].
